In ChEMBL document CHEMBL1165950, “Design and synthesis of new potent anticancer pyrazoles with high FLT3 kinase inhibitory selectivity” (Bioorg Med Chem, 2010):

Tests used:
Format in all cases: functional
[1] = test system: 786-0; assay: Cytotoxicity against human 786-0 cells assessed as cell growth at 100 nM after 48 hrs by sulforhodamine B assay; settings: 786-0, 48 h, read-out: Activity
Method in brief: (§1)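 NCI-60 five-dose screen. Cells were grown in RPMI 1640 with 5% FBS and 2 mM L-glutamine, plated at 5000–40,000 cells/well and preincubated for 24 h. Time-zero plates were TCA-fixed. DMSO-solubilized drug was added at five concentrations (10-fold or ½-log serial dilutions) for 48 h at 37 °C, 5% CO2. Cells were TCA-fixed, stained with 0.4% SRB and read at 515 nm. Percent growth used time-zero, control and test absorbances.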

[2] = test system: M14; assay: Cytotoxicity against human M14 cells assessed as cell growth at 0.01 uM after 48 hrs by sulforhodamine B assay; settings: M14, 48 h, read-out: Activity
[3] = test system: HT-29; assay: Growth inhibition of human HT-29 cells after 48 hrs by sulforhodamine B assay; settings: HT-29, 48 h
Method in brief: (§2)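 NCI 60-cell screen, five-dose mode. Cells grown in RPMI 1640 with 5% FBS and 2 mM L-glutamine and plated at 5000-40,000 cells/well according to doubling time. After 24 h preincubation, a Tz plate was TCA-fixed. Five concentrations (10-fold or 1/2 log dilutions) were applied for 48 h at 37 °C. SRB staining read at 515 nm. IC50 taken from [(Ti-Tz)/(C-Tz)]×100 = 50.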

[4] = test system: NCI-H522; assay: Cytotoxicity against human NCI-H522 cells assessed as cell growth at 1 uM after 48 hrs by sulforhodamine B assay; settings: NCI-H522, 48 h, read-out: Activity
[5] = test system: CAKI-1; assay: Growth inhibition of human Caki1 cells after 48 hrs by sulforhodamine B assay; settings: CAKI-1, 48 h
Method in brief: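 NCI five-dose SRB assay in RPMI 1640 with 5% FBS and 2 mM L-glutamine. Cells were preincubated 24 h, then exposed 48 h at 37 °C to five concentrations (10-fold or half-log serial dilutions from DMSO stocks). TCA fixation, SRB staining, and absorbance at 515 nm followed. IC50 was taken where [(Ti−Tz)/(C−Tz)]×100 = 50, with Tz as time-zero cell density.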

[6] = test system: DU-145; assay: Cytotoxicity against human DU145 cells assessed as cell growth at 0.001 uM after 48 hrs by sulforhodamine B assay; settings: DU-145, 48 h, read-out: Activity
[7] = test system: UACC-257; assay: Cytotoxicity against human UACC257 cells assessed as cell growth at 10 uM after 48 hrs by sulforhodamine B assay; settings: UACC-257, 48 h, read-out: Activity
[8] = test system: KM12; assay: Cytotoxicity against human KM12 cells assessed as cell growth at 0.01 uM after 48 hrs by sulforhodamine B assay; settings: KM12, 48 h, read-out: Activity
[9] = test system: UACC-62; assay: Cytotoxicity against human UACC62 cells assessed as cell growth at 100 nM after 48 hrs by sulforhodamine B assay; settings: UACC-62, 48 h, read-out: Activity
[10] = test system: SF-295; assay: Cytotoxicity against human SF295 cells assessed as cell growth at 0.001 uM after 48 hrs by sulforhodamine B assay; settings: SF-295, 48 h, read-out: Activity
[11] = test system: HT-29; assay: Cytotoxicity against human HT-29 cells assessed as cell growth at 0.01 uM after 48 hrs by sulforhodamine B assay; settings: HT-29, 48 h, read-out: Activity
[12] = test system: BT-549; assay: Cytotoxicity against human BT549 cells assessed as cell growth at 0.001 uM after 48 hrs by sulforhodamine B assay; settings: BT-549, 48 h, read-out: Activity; method in brief: as §1
[13] = test system: IGROV-1; assay: Cytotoxicity against human IGROV1 cells assessed as cell growth at 100 nM after 48 hrs by sulforhodamine B assay; settings: IGROV-1, 48 h, read-out: Activity
[14] = test system: CAKI-1; assay: Cytotoxicity against human Caki1 cells assessed as cell growth at 10 uM after 48 hrs by sulforhodamine B assay; settings: CAKI-1, 48 h, read-out: Activity
[15] = test system: HCT-15; assay: Cytotoxicity against human HCT15 cells assessed as cell growth at 10 uM; settings: read-out: Activity
Method in brief: (§3)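 Single-dose NCI-60 screen at 10 µM. Cells were grown in RPMI 1640 with 5% FBS and 2 mM L-glutamine, then treated for 48 h at 37 °C. Protein was measured by SRB staining with absorbance at 515 nm. Percentage growth was recorded, and inhibition percentage was calculated as 100 minus growth percentage.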

[16] = test system: MDA-MB-231; assay: Cytotoxicity against human MDA-MB-231 cells assessed as cell growth at 0.001 uM after 48 hrs by sulforhodamine B assay; settings: MDA-MB-231, 48 h, read-out: Activity
[17] = test system: ACHN; assay: Cytotoxicity against human ACHN cells assessed as cell growth at 10 uM; settings: read-out: Activity; method in brief: as §3
[18] = test system: T47D; assay: Cytotoxicity against human T47D cells assessed as cell growth at 1 uM after 48 hrs by sulforhodamine B assay; settings: read-out: Activity
[19] = test system: MDA-MB-468; assay: Cytotoxicity against human MDA-MB-468 cells assessed as cell growth at 10 uM after 48 hrs by sulforhodamine B assay; settings: MDA-MB-468, 48 h, read-out: Activity
[20] = test system: MDA-MB-435; assay: Cytotoxicity against human MDA-MB-435 cells assessed as cell growth at 100 nM after 48 hrs by sulforhodamine B assay; settings: MDA-MB-435, 48 h, read-out: Activity
[21] = test system: MDA-MB-231; assay: Cytotoxicity against human MDA-MB-231 cells assessed as cell growth at 100 nM after 48 hrs by sulforhodamine B assay; settings: MDA-MB-231, 48 h, read-out: Activity
[22] = test system: T47D; assay: Growth inhibition of human T47D cells after 48 hrs by sulforhodamine B assay; method in brief: as §2
[23] = test system: OVCAR-4; assay: Cytotoxicity against human OVCAR4 cells assessed as cell growth at 0.001 uM after 48 hrs by sulforhodamine B assay; settings: OVCAR-4, 48 h, read-out: Activity
[24] = test system: LOX IMVI; assay: Cytotoxicity against human LOXIMVI cells assessed as cell growth at 10 uM after 48 hrs by sulforhodamine B assay; settings: read-out: Activity
[25] = test system: SF-268; assay: Growth inhibition of human SF268 cells after 48 hrs by sulforhodamine B assay; settings: SF-268, 48 h; method in brief: as §2
[26] = test system: MDA-MB-231; assay: Cytotoxicity against human MDA-MB-231 cells assessed as cell growth at 0.01 uM after 48 hrs by sulforhodamine B assay; settings: MDA-MB-231, 48 h, read-out: Activity
[27] = test system: CCRF-CEM; assay: Cytotoxicity against human CCRF-CEM cells assessed as cell growth at 10 uM after 48 hrs by sulforhodamine B assay; settings: read-out: Activity; method in brief: as §1
[28] = test system: KM12; assay: Cytotoxicity against human KM12 cells assessed as cell growth at 0.001 uM after 48 hrs by sulforhodamine B assay; settings: KM12, 48 h, read-out: Activity
[29] = test system: SK-OV-3; assay: Cytotoxicity against human SKOV3 cells assessed as cell growth at 0.001 uM after 48 hrs by sulforhodamine B assay; settings: SK-OV-3, 48 h, read-out: Activity
[30] = test system: SNB-19; assay: Cytotoxicity against human SNB19 cells assessed as cell growth at 10 uM after 48 hrs by sulforhodamine B assay; settings: SNB-19, 48 h, read-out: Activity
[31] = read-out: LC50 (the source's name)

With `COc1cc(C)cc(-c2nn(CC#N)cc2-c2ccnc(-c3ccc(N(C)C)cc3)c2)c1` the growth at 0.1 µM [1] was 22%, the growth at 0.01 µM [2] was 93% and the GI50 [3] was 0.481 µM. For the same molecule, the TGI [3] was 2.88 µM, the CC50 [3, 31] was 37.2 µM and the growth at 1 µM [4] was -61%. For the same molecule, the GI50 [5] was 0.345 µM, the TGI [5] was 18.2 µM and the CC50 [5, 31] was greater than 100 µM. For the same molecule, the growth at 0.001 µM [6] was 103%, the growth at 10 µM [7] was 13% and the growth at 0.01 µM [8] was 89%. The growth at 0.1 µM [9] was 18%, the growth at 0.001 µM [10] was 93% and the growth at 0.01 µM [11] was 105%. For the same molecule, the growth at 0.001 µM [12] was 105%, the growth at 0.1 µM [13] was 16% and the growth at 10 µM [14] was -11%. The growth at 10 µM [15] was 8.19%, the growth at 0.001 µM [16] was 97% and the growth at 10 µM [17] was 16%. It also gave a growth at 1 µM [18] of 10%, a growth at 10 µM [19] of -63% and a growth at 0.1 µM [20] of -25%. For the same molecule, the growth at 0.1 µM [21] was 52%, the GI50 [22] was 0.475 µM and the LC50 [22] was greater than 100 µM. The TGI [22] was 17.3 µM, the growth at 0.001 µM [23] was 106% and the growth at 10 µM [24] was -23%. The GI50 [25] was 0.478 µM, the TGI [25] was 8.9 µM and the CC50 [25, 31] was greater than 100 µM. It also gave a growth at 0.01 µM [26] of 94%, a growth at 10 µM [27] of 10% and a growth at 0.001 µM [28] of 93%. For the same molecule, the growth at 0.001 µM [29] was 105% and the growth at 10 µM [30] was 9%.
